What was measured:
HEK293 = test: Cytotoxicity against human ERG transfected HEK293 cells after 24 hrs by MTT assay; format: cell-based; settings: HEK293, 24 h
How it was run: (§1)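 MTT viability assay in hERG-transfected HEK293 cells and in HT-29 cells exposed to probe. Half-maximal inhibitory concentration was derived for each cell line and reported as mean ± deviation.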

[1] = biological target: T1, Voltage-gated inwardly rectifying potassium channel KCNH2 (Homo sapiens, UniProt Q12809); test: Binding affinity to ERG channel in human HT-29 cells assessed as fluorescence signal at 0.5 uM incubated for 10 mins by fluorescence microscopic imaging analysis; format: cell-based; settings: ht-29, 10 min
T1 sequence (Q12809 whole entry): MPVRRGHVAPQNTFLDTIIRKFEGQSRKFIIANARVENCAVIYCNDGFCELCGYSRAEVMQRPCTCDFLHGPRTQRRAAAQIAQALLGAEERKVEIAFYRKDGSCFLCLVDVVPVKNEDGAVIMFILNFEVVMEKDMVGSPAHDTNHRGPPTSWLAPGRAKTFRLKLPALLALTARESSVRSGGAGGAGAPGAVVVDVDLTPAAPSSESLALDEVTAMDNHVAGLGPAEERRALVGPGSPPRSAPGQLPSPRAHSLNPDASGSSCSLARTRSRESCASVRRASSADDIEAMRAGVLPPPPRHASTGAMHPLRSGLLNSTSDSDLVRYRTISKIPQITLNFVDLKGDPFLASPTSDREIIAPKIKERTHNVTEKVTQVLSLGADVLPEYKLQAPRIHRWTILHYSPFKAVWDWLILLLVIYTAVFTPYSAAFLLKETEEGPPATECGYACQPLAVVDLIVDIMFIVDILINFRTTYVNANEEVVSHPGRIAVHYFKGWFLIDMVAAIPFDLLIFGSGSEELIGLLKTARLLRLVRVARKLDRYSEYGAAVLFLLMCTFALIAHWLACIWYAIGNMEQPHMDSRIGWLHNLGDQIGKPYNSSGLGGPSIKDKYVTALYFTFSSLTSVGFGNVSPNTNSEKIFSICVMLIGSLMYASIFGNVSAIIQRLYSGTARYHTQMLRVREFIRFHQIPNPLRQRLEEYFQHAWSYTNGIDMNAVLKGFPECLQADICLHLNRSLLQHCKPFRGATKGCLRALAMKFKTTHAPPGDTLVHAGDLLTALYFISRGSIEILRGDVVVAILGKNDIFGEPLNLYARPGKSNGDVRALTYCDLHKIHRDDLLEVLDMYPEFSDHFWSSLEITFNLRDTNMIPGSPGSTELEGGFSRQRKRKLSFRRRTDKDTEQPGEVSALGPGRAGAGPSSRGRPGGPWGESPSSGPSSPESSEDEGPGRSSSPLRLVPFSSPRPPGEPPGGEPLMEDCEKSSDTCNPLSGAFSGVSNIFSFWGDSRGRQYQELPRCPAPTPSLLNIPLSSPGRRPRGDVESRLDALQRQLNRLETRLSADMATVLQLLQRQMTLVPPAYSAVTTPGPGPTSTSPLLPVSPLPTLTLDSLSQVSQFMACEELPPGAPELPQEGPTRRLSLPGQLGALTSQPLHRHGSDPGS
How it was run: (§2)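 Live-cell fluorescence microscopy of hERG-transfected HEK293 cells or HT-29 colorectal cancer cells incubated with probe at 0.5 μM. Images were taken in bright field and in the GFP channel. Probe photophysics were characterised at 10 μM in PBS, pH 7.4.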

[2] = biological target: T1, Voltage-gated inwardly rectifying potassium channel KCNH2; test: Displacement of [3H] dofetilide from human ERG channel expressed in HEK293 cell membranes incubated for 2 hrs by scintillation counting analysis
[3] = biological target: T1, Voltage-gated inwardly rectifying potassium channel KCNH2; test: Binding affinity to human ERG channel expressed in HEK293 cells assessed as fluorescence signal at 0.5 uM incubated for 10 mins by fluorescence microscopic imaging analysis; format: cell-based; settings: hek293, 10 min; how it was run: as §2
HT-29 = test: Cytotoxicity against human HT-29 cells after 24 hrs by MTT assay; format: cell-based; settings: HT-29, 24 h; how it was run: as §1
[4] = biological target: T1, Voltage-gated inwardly rectifying potassium channel KCNH2; test: Binding affinity to ERG channel in human HT-29 cells assessed as fluorescence signal at 0.5 uM incubated for 10 mins by fluorescence microscopic imaging analysis in presence of astemizole; format: cell-based; settings: ht-29, 10 min
How it was run: (§3)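 Competition imaging in hERG-transfected HEK293 or HT-29 cells. Cells were co-incubated with 100 μM astemizole and 0.5 μM probe, then imaged by fluorescence microscopy in bright field and the GFP channel. Cell autofluorescence, with and without astemizole, was checked separately.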

[5] = biological target: T1, Voltage-gated inwardly rectifying potassium channel KCNH2; test: Binding affinity to human ERG channel expressed in HEK293 cells assessed as fluorescence signal at 0.5 uM incubated for 10 mins by fluorescence microscopic imaging analysis in presence of astemizole; format: cell-based; settings: hek293, 10 min; how it was run: as §3

SMILES	IC50 (HEK293) [µM]	Activity [1]	IC50 [2] [nM]	Ki [2] [nM]	Activity [3]	IC50 (HT-29) [µM]	Activity [4]	Activity [5]
O=[N+]([O-])c1ccc(NCCCCN2CCC(Nc3nc4ccccc4n3Cc3ccc(F)cc3)CC2)c2nonc12	12.5	Active	25	12	Active	36.1	Not Active	Not Active
COc1ccc(CCN2CCC(Nc3nc4ccccc4n3Cc3ccc(F)cc3)CC2)cc1 [ASTEMIZOLE]	5.1	–	–	–	–	15.4	–	–
CC(=O)Nc1ccc2c3c(cccc13)C(=O)N(CCCCN1CCC(Nc3nc4ccccc4n3Cc3ccc(F)cc3)CC1)C2=O	7.2	–	–	–	–	18.6	–	–
CCN(CC)c1ccc2cc(C(=O)NCCCCN3CCC(Nc4nc5ccccc5n4Cc4ccc(F)cc4)CC3)c(=O)oc2c1	4.7	–	–	–	–	9.9	–	–

From ChEMBL document CHEMBL3804778, “Astemizole Derivatives as Fluorescent Probes for hERG Potassium Channel Imaging” (ACS Med Chem Lett, 2016)
